# Measurements reported in ChEMBL document CHEMBL3872252, “New bithiazolyl hydrazones: Novel synthesis, characterization and antitubercular evaluation” (Bioorg Med Chem Lett, 2017).
# What was measured:
# [1] = system: Staphylococcus aureus; assay: Growth inhibition of Staphylococcus aureus at 30 ug/ml; type: functional; settings: read-out: GI
# [2] = Antitubercular activity against Mycobacterium tuberculosis H37Ra ATCC 25177 dormant stage measured on day 12 by XTT reduction menadione based two-fold dilution assay; type: functional; settings: ATCC 25177, 288 h
# In short: (§1)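 M. tuberculosis H37Ra ATCC 25177 was exposed to 0.7–100 μg/mL in two-fold steps (0.7, 1.5, 3.1 … 100). Active stage was read after 8 days and dormant stage after 12 days of incubation. Inhibition was read by XTT reduction menadione assay (XRMA), absorbance 470 nm. MIC90 is the concentration giving ≥90% inhibition (µg/mL).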
# [3] = system: Escherichia coli; assay: Antibacterial activity against Escherichia coli; type: functional
# [4] = system: Bacillus subtilis; assay: Antibacterial activity against Bacillus subtilis; type: functional
# [5] = Selectivity index, ratio of GI50 for human HCT116 cells to MIC90 for Mycobacterium bovis BCG ATCC 35743 active stage; type: toxicity, cell-based, HCT-116; settings: read-out: Selectivity Index
# In short: (§2)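 Cytotoxicity was measured on human MCF-7, HCT116 and THP-1 cells by MTT assay, with paclitaxel as reference. GI50 is the concentration inhibiting 50% of cell growth. The selectivity index is GI50 for the given cell line divided by MIC90 for the given mycobacterial strain and stage.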
# [6] = system: Escherichia coli; assay: Growth inhibition of Escherichia coli at 3 ug/ml; type: functional; settings: read-out: GI
# In short: (§3)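 Screened against Gram-negative E. coli and P. aeruginosa and Gram-positive S. aureus and B. subtilis. Compound was tested at 3 µg/ml, and the read-out is percent growth inhibition.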
# [7] = system: Staphylococcus aureus; assay: Growth inhibition of Staphylococcus aureus at 3 ug/ml; type: functional; settings: read-out: GI; in short: as §3
# [8] = system: Pseudomonas aeruginosa; assay: Growth inhibition of Pseudomonas aeruginosa at 30 ug/ml; type: functional; settings: read-out: GI
# [9] = system: Escherichia coli; assay: Growth inhibition of Escherichia coli at 30 ug/ml; type: functional; settings: read-out: GI
# [10] = system: Pseudomonas aeruginosa; assay: Growth inhibition of Pseudomonas aeruginosa at 3 ug/ml; type: functional; settings: read-out: GI; in short: as §3
# [11] = Selectivity index, ratio of GI50 for human HCT116 cells to MIC90 for Mycobacterium bovis BCG ATCC 35743 dormant stage; type: toxicity, cell-based, HCT-116; settings: read-out: Selectivity Index
# In short: (§4)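 Cytotoxicity was measured on human MCF-7, HCT116 and THP-1 cells by MTT assay, with paclitaxel as reference. The selectivity index is GI50 for the given cell line divided by MIC90 for the given mycobacterial strain and stage.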
# [12] = Cytotoxicity against human THP1 cells by MTT assay; type: toxicity, cell-based, THP-1
# [13] = Cytotoxicity against human HCT116 cells by MTT assay; type: toxicity, cell-based, HCT-116
# [14] = Selectivity index, ratio of GI50 for human HCT116 cells to MIC90 for Mycobacterium tuberculosis H37Ra ATCC 25177 dormant stage; type: toxicity, cell-based, HCT-116; settings: read-out: Selectivity Index; in short: as §4
# [15] = system: Bacillus subtilis; assay: Growth inhibition of Bacillus subtilis at 30 ug/ml; type: functional; settings: read-out: GI
# [16] = Selectivity index, ratio of GI50 for human THP1 cells to MIC90 for Mycobacterium tuberculosis H37Ra ATCC 25177 dormant stage; type: toxicity, cell-based, THP-1; settings: read-out: Selectivity Index; in short: as §4
# [17] = system: Pseudomonas aeruginosa; assay: Growth inhibition of Pseudomonas aeruginosa at 10 ug/ml; type: functional; settings: read-out: GI
# [18] = Antitubercular activity against Mycobacterium bovis BCG ATCC 35743 active stage measured on day 8 by nitrate reductase based two-fold dilution assay; type: functional, Mycobacterium bovis BCG str. ATCC 35743; settings: Mycobacterium tuberculosis variant bovis BCG, ATCC 35743, 192 h
# [19] = Antitubercular activity against Mycobacterium tuberculosis H37Ra ATCC 25177 active stage measured on day 8 by XTT reduction menadione based two-fold dilution assay; type: functional; settings: ATCC 25177, 192 h; in short: as §1
# [20] = system: Bacillus subtilis; assay: Growth inhibition of Bacillus subtilis at 10 ug/ml; type: functional; settings: read-out: GI
# [21] = Antitubercular activity against Mycobacterium tuberculosis H37Ra ATCC 25177 active stage infected in human THP1 cells measured on day 8 by nitrate reductase assay; type: functional, THP-1; settings: ATCC 25177, 192 h
# [22] = system: Staphylococcus aureus; assay: Antibacterial activity against Staphylococcus aureus; type: functional
# [23] = system: Pseudomonas aeruginosa; assay: Antibacterial activity against Pseudomonas aeruginosa; type: functional
# [24] = Cytotoxicity against human MCF7 cells by MTT assay; type: toxicity, cell-based
# [25] = Antitubercular activity against Mycobacterium tuberculosis H37Ra ATCC 25177 dormant stage infected in human THP1 cells measured on day 12 by nitrate reductase assay; type: functional, THP-1; settings: ATCC 25177, 288 h
# [26] = system: Escherichia coli; assay: Growth inhibition of Escherichia coli at 10 ug/ml; type: functional; settings: read-out: GI
# [27] = Selectivity index, ratio of GI50 for human HCT116 cells to MIC90 for Mycobacterium tuberculosis H37Ra ATCC 25177 active stage; type: toxicity, cell-based, HCT-116; settings: read-out: Selectivity Index; in short: as §2
# [28] = system: Bacillus subtilis; assay: Growth inhibition of Bacillus subtilis at 3 ug/ml; type: functional; settings: read-out: GI; in short: as §3
# [29] = system: Staphylococcus aureus; assay: Growth inhibition of Staphylococcus aureus at 10 ug/ml; type: functional; settings: read-out: GI
# [30] = Antitubercular activity against Mycobacterium bovis BCG ATCC 35743 dormant stage measured on day 12 by nitrate reductase based two-fold dilution assay; type: functional, Mycobacterium bovis BCG str. ATCC 35743; settings: Mycobacterium tuberculosis variant bovis BCG, ATCC 35743, 288 h
compound,measurement,setting,value
C/C(=N\Nc1nc(-c2ccc(Br)cc2)cs1)c1sc(-c2ccccc2)nc1C,inhibition of growth at 30 µg/mL,[1],96.8%
same,IC50,[2],0.14 µg/mL
same,MIC90,[2],57.7 µg/mL
same,IC50,[3],0.475 µg/mL
same,MIC,[3],1.14 µg/mL
same,IC50,[4],0.526 µg/mL
same,MIC,[4],1.95 µg/mL
same,selectivity ratio,[5],1
same,inhibition of growth at 3 µg/mL,[6],93%
same,inhibition of growth at 3 µg/mL,[7],92.8%
same,inhibition of growth at 30 µg/mL,[8],98.4%
same,inhibition of growth at 30 µg/mL,[9],96.7%
same,inhibition of growth at 3 µg/mL,[10],94.3%
same,selectivity ratio,[11],1
same,GI50,[12]; THP1 cells,48.9 µg/mL
same,GI90,[12]; thp-1,> 100 µg/mL
same,GI50,[13]; HCT116 cells,55.6 µg/mL
same,GI90,[13]; hct-116,> 100 µg/mL
same,selectivity ratio,[14],1
same,inhibition of growth at 30 µg/mL,[15],96.5%
same,selectivity ratio,[16],1
same,inhibition of growth at 10 µg/mL,[17],95.8%
same,IC50,[18],> 100 µg/mL
same,MIC90,[18],> 100 µg/mL
same,IC50,[19],0.18 µg/mL
same,MIC90,[19],> 100 µg/mL
same,inhibition of growth at 10 µg/mL,[20],93.8%
same,MIC90,[21],> 100 µg/mL
same,IC50,[22],0.453 µg/mL
same,MIC,[22],1.84 µg/mL
same,IC50,[23],0.416 µg/mL
same,MIC,[23],1.05 µg/mL
same,GI50,[24]; MCF7 cells,26.3 µg/mL
same,GI90,[24]; mcf7,> 100 µg/mL
same,MIC90,[25],> 100 µg/mL
same,inhibition of growth at 10 µg/mL,[26],94.4%
same,selectivity ratio,[27],1
same,inhibition of growth at 3 µg/mL,[28],92.3%
same,inhibition of growth at 10 µg/mL,[29],94.3%
same,IC50,[30],> 100 µg/mL
same,MIC90,[30],> 100 µg/mL
CC1(C)S[C@@H]2[C@H](NC(=O)[C@H](N)c3ccccc3)C(=O)N2[C@H]1C(=O)O [AMPICILLIN],MIC,[3],1.46 µg/mL
same,MIC,[4],10.3 µg/mL
same,MIC,[22],1 µg/mL
same,MIC,[23],4.36 µg/mL
NC[C@H]1O[C@H](O[C@H]2[C@H](O)[C@@H](O[C@H]3O[C@H](CO)[C@@H](O)[C@H](N)[C@H]3O)[C@H](N)C[C@@H]2N)[C@H](O)[C@@H](O)[C@@H]1O [KANAMYCIN],MIC,[3],1.62 µg/mL
same,MIC,[4],1.35 µg/mL
same,MIC,[22],> 30 µg/mL
same,MIC,[23],0.49 µg/mL
